# High-throughput results from PubChem.
# INS-1E rescue: protection of INS-1E cells from cytokine death, primary screen, ATP luminescence, single point; INS-1E cytokine-induced death, 48 h; normalised: neutral wells 0, positive control 100; hit rate 0.1% among 20,000; protection from cytokine-induced ATP loss, % at 10 µM; AID 488910, 2010;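 active = mean replicate protection from cytokine-induced ATP loss at least 50% and at least 75% of replicates each reaching 50%; inconclusive = meets only one of the two criteria, mean or replicate share; inactive = fails both the mean and replicate share criteria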
#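 assay system = INS-1E rat insulinoma cells | amount = 8000 cells per well | medium = phenol-red-free RPMI with 5% fetal bovine serum | doses = one compound concentration, pin transfer | timing = 48 h cytokine plus compound treatment, 10 min reagent incubation | also added = IL-1β, TNF-α and IFN-γ cytokine mix | signal = CellTiter-Glo luminescence measuring cellular ATP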
# T cruzi intra: inhibitors of intracellular Trypanosoma cruzi, primary screen, cell-based, plate reader, single point, set 2 | hit rate 4.9% among 22,000 | AID 651903, 2012 | intracellular Trypanosoma cruzi in host cells | activity score (inhibition), % at 5.01 µM; in the data active = activity score above about 55%; inconclusive = no clear call, values can overlap the other calls;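 note: parasites and compound incubated about four days before reading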
# A1 apoptosis 2: A1 inhibitors via caspase activation, primary screen, cell-based, luminescence, HTS, two replicates. MEF A1-2A-BIM cells, caspase-Glo luminescence, 3 h; percent of clofoctol response, DMSO zero. caspase activation, % (test concentration not listed). 24,000 tested, under 10 active; in the data active = caspase activation above about 5.9%; inconclusive = no clear call, values can overlap the other calls; inactive = below about 2.2%
#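 Evaluation: Caspase-3/7 activity from luminescence increase | Assay system: A1-2A-BIM mouse embryonic fibroblasts | Quantity: 2500 MEF cells/well | Medium: RPMI-1640 plus 10% FBS | Detection: Caspase-Glo 3/7 luminescence, 1 h at room temperature | Dosing: 50 nL compound per well, pinned | Timing: Cells settled overnight, compound exposure 3 h at 37 °C, 5% CO2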
# A number is an active result; - = inactive; ? = inconclusive; . = no result shown. Many of the other results were omitted from the sample, so hits are more common in it than they were.
SMILES,INS-1E rescue,T cruzi intra,A1 apoptosis 2
COC(=O)CCCCCCC(=O)N/N=C/c1ccc(C)o1,-,-,.
C[C@H](CO)N1C[C@H](C)[C@H](CN(C)Cc2ccc(C(F)(F)F)cc2)Oc2c(NC(=O)c3nc4ccccc4s3)cccc2C1=O,-,66.7,-
C[C@H](CO)N1C[C@H](C)[C@H](CN(C)S(=O)(=O)c2ccccc2)Oc2ccc(NS(=O)(=O)c3ccc(F)cc3)cc2C1=O,-,58,-
C[C@@H]1CN([C@H](C)CO)C(=O)c2cccc(NS(=O)(=O)c3ccc(F)cc3)c2O[C@@H]1CN(C)C(=O)NC1CCCCC1,-,-,-
C[C@H]1CN([C@@H](C)CO)C(=O)c2cc(NS(=O)(=O)c3ccc(Cl)cc3)ccc2O[C@@H]1CN(C)Cc1ccc(C(F)(F)F)cc1,-,58,-
CC(C)(C)OC(=O)NC/C=N/NC(=O)CCCCCCC(=O)Nc1ccccc1O,-,-,-
O=C(N/N=C/c1cc(Br)cs1)c1ccccn1,-,-,-
COC(=O)CCCCCCC(=O)N/N=C/c1cccc2ccccc12,-,-,.
C[C@H](CO)N1C[C@H](C)[C@H](CN(C)C)Oc2c(NC(=O)Nc3ccc(C(F)(F)F)cc3)cccc2C1=O,-,81,-
C[C@H](O)[C@H](O)[C@@H](O)[C@@H](O)/C=N/NC(=O)CCCCCCC(=O)Nc1ccccc1O,-,-,-
[N-]=[N+]=NCc1ccccc1C[C@]1(C(=O)N2CCOCC2)N=C(c2ccc(OCCCO)cc2)O[C@H]1c1ccccc1,.,.,-
CC(C)=CCC[C@@H](C)C/C=N/NC(=O)CCCCCCC(=O)O,-,-,-
COc1ccc(S(=O)(=O)Nc2ccc3c(c2)C(=O)N([C@H](C)CO)C[C@H](C)[C@H](CN(C)Cc2ccc(C(=O)Nc4ccccc4N)cc2)OCCCC[C@@H](C)O3)cc1,-,-,-
C=CCNC(=O)[C@H]1[C@@H]2C(=O)O[C@@H](c3ccccc3)[C@@H](c3ccccc3)N2[C@@H](c2ccc(O)cc2)[C@]12C(=O)N(C(=O)OCCOC)c1ccc(C#CC3=CCCCC3)cc12,.,.,-
C[C@@H]1CCCCO[C@@H](CN(C)C(=O)Nc2ccc(C(F)(F)F)cc2)[C@H](C)CN([C@H](C)CO)C(=O)c2cc(NC(=O)Nc3cccc4ccccc34)ccc2O1,.,.,-
C[C@@H]1CCCCO[C@H](CN(C)C(=O)Nc2ccc(C(F)(F)F)cc2)[C@H](C)CN([C@H](C)CO)C(=O)c2cc(NC(=O)Nc3ccc(F)cc3)ccc2O1,.,.,-
O=C(NO)c1ccc(C(=O)N/N=C/c2ccc(Br)o2)cc1,-,-,-
C[C@H]1CN([C@@H](C)CO)C(=O)Cc2cc(NC(=O)C3CCCCC3)ccc2O[C@@H]1CN(C)Cc1ccc(Oc2ccccc2)cc1,-,59.1,.
C[C@H]1CN([C@@H](C)CO)C(=O)Cc2cc(NC(=O)Nc3ccc(F)cc3)ccc2O[C@H]1CN(C)Cc1ccccc1,-,-,-
Clc1nc(NC2CCN(Cc3ccccc3)CC2)c2cc(Br)ccc2n1,.,.,-
C[C@H]1CN([C@@H](C)CO)C(=O)c2cccc(NC(=O)Nc3ccc4c(c3)OCO4)c2O[C@@H]1CN(C)CC1CC1,-,-,-
COc1cc(/C=N/NC(=O)c2ccccn2)c(Br)cc1O,-,-,-
O=C(CCCCCCC(=O)Nc1ccccc1O)N/N=C/c1cc(Br)ccc1O,-,-,-
C[C@@H]1CN([C@H](C)CO)C(=O)Cc2cc(NC(=O)Cc3ccccc3)ccc2O[C@H]1CN(C)Cc1ccc(C(F)(F)F)cc1,-,70,-
C[C@H](CO)N1C[C@H](C)[C@H](CN(C)Cc2ccc3c(c2)OCO3)Oc2ccc(NC(=O)NC3CCCCC3)cc2C1=O,.,56.2,-
C=CCNC(=O)[C@@H]1[C@H]2C(=O)O[C@H](c3ccccc3)[C@H](c3ccccc3)N2[C@H](c2ccc(OCCO)cc2)[C@@]12C(=O)Nc1ccc(C#CC3(O)CCCCCC3)cc12,.,.,-
O=C(CCCCCCC(=O)Nc1ccccc1O)N/N=C/c1ccc(-c2ccccc2)cc1,-,-,-
C[C@@H]1CN([C@@H](C)CO)C(=O)c2cccc(NS(=O)(=O)c3ccccc3)c2O[C@@H]1CN(C)CC1CC1,-,57,-
C[C@@H]1CN([C@H](C)CO)C(=O)c2cccc(NS(=O)(=O)c3ccc(Cl)cc3)c2O[C@H]1CN(C)Cc1ccc(C(=O)Nc2ccccc2N)cc1,-,65,-
